# From publication PMC9661475 (Journal of Medicinal Chemistry, 2022)
# How the values were obtained:
# EV-D68 VP1 expression [1] = experiment: Immunofluorescence assay of viral VP1 in RD cells; assay type: cell-based, Enterovirus D68; details: EV-D68-infected RD cells, MOI 1, 12 h
# In short: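 RD cells were infected with EV-D68 at MOI 1 in the presence of test compound for 12 h. They were then fixed with 4% formaldehyde for 30 min, permeabilized with 0.1% Triton X-100 for 30 min and blocked with 5% bovine serum. Staining used rabbit anti-VP1 with an Alexa-546 secondary and 1 μM Hoechst33342 for nuclei, followed by fluorescence microscopy imaging.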
# EV-D68 VP1 expression [2] = experiment: Western blot assay of viral VP1 in RD cells; assay type: cell-based, Enterovirus D68; details: EV-D68-infected RD cells, MOI 0.01, 12 hpi
# In short: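 RD cells (8.0 × 10^4 per well) were seeded and infected after 24 h with EV-D68 at MOI 0.01, with gradient-diluted test compound or DMSO, for 1.5 h. Cells were lysed in RIPA at 12 hpi. Equal protein was run on 10% SDS-PAGE, transferred to PVDF and blocked with 5% skim milk. Blots were probed with anti-EV-D68 and tubulin antibodies, then HRP secondaries, with ECL detection.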
# EV-D68 [3] = experiment: Plaque formation assay in RD cells; assay type: cell-based, Enterovirus D68; details: concentration of 1 μM
# In short: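 RD cells grown overnight received serially diluted virus stock plus test compound for 1.5 h. The supernatant was then removed and replaced with a 2× DMEM overlay containing 2% low-melting agarose.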
# [4] = system: EV-D68 strain STL-2014-12; experiment: CPE reduction assay, EV-D68 STL-2014-12 in RD cells; assay type: cell-based, Enterovirus D68; details: for EC50: Enterovirus D, EVD68, RD, CPE assay, anti-EV-D68 activity; for anti-EV-D68 activity: running text on series 1 SAR
# EV-D68 virions [5] = experiment: Thermoprotection assay; design: species or system Enterovirus D68; details: 12.5 μM, heated 2 min, TCID50
# In short: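 Virus (2 × 10^6 PFU/ml) was preincubated with test compound (12.5 μM) or DMSO for 30 min at 33 °C. It was then heated for 2 min at 37–59 °C and rapidly cooled to 4 °C. Residual titre was measured by TCID50 on RD cells: 10-fold virus dilutions, CPE scored after 72 h, Reed–Muench calculation.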
# [6] = Liver microsome stability assay, rat; assay type: in vitro ADME; details: liver microsomes
# In short: (§1)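 Test compound (1 μM final) was incubated at 37 °C with rat, beagle dog or human liver microsomes (0.5 mg/mL protein) and 1 mM NADPH, with a parallel no-NADPH control. Aliquots were quenched at 0, 5, 15, 30 and 60 min in solution containing internal standard, centrifuged at 4 °C and analysed by LC-MS/MS. t1/2 and intrinsic clearance were derived from compound depletion.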
# EV-D68 [7] = experiment: Time of drug addition assay; assay type: cell-based, Enterovirus D68; details: 2 μM, RD cells, 0.01 MOI, viral load by qRT-PCR
# [8] = Pharmacokinetic study in SD rats; assay type: in vivo; details: male, rat, plasma, iv, 1 mg/kg
# In short: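 Male SD rats (6–9 or 6–8 weeks old, depending on compound; n = 3) received a single iv dose of 1 mg/kg. The vehicle was 5% DMSO/5% Solutol HS-15/90% water or 5% DMSO/95% HP-β-CD in water. Jugular blood was taken into heparin at 0.083, 0.25, 0.5, 1, 2, 4, 6 and 24 h. Plasma, obtained by centrifugation at about 4 °C, was assayed by LC-MS/MS.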
# [9] = Liver microsome stability assay, human; assay type: in vitro ADME; details: liver microsomes
# In short: as §1
# various EV-D68 strains = experiment: CPE assay, various EV-D68 strains; assay type: cell-based; details: Enterovirus D, EVD68
# In short: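 RD cells (DMEM, 10% FBS, 37 °C, 5% CO2) were seeded at 1.5 × 10^4/well and grown for 24 h. They were infected with 100 TCID50 of strain STL-2014-12, US/KY/14-18953, US/MO/14-18947 or Fermon, plus test compound in 3-fold dilutions (0.01–200 μM) or DMSO, for 72 h at 37 °C. ATP was read by CellTiter-Glo luminescence and normalised to uninfected and infected controls. EC50 is the concentration giving a 50% ATP increase.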
# [10] = Liver microsome stability assay, dog; assay type: in vitro ADME; details: beagle, liver microsomes
# In short: as §1
# EV-D68 virions [11] = experiment: Particle stability thermal release assay; design: species or system Enterovirus D68; details: 10 μg/mL, 1.5 μg purified EV-D68, SYTO9
# In short: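 Test compound (10 μg/mL) or DMSO was mixed with 1.5 μg EV-D68 and SYTO9 nucleic-acid dye, at 5% DMSO. The mixture was held at 33 °C for 15 min, then ramped from 25 to 99 °C. Fluorescence was recorded in triplicate at 1 °C steps, and melting temperature was taken from the negative first-derivative curve.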
compound,measurement,setting,value
"Cl.Nc1ccc(-c2ccc3ncc(-c4noc(C(F)(F)F)n4)cc3c2)cc1 [19·HCl, 4-(3-(5-(Trifluoromethyl)-1,2,4-oxadiazol-3-yl)quinolin-6-yl)aniline Hydrochloride]",expression level of viral VP1,EV-D68 VP1 expression [1],significantly inhibited the expression level of viral VP1 in a dose-dependent manner
same,expression level of viral VP1,EV-D68 VP1 expression [2],significantly inhibited the expression level of viral VP1 in a dose-dependent manner
same,replication of EV-D68 virus particles (plaque formation),EV-D68 [3],significantly inhibited the replication of EV-D68 virus particles
"CCCc1ccc(-c2ccc3ncc(C(=O)OCC)cc3c2)cc1 [Compound 10, Ethyl 6-(4-Propylphenyl)quinoline-3-carboxylate]",EC50,[4],> 10 µM
"CCOC(=O)c1cnc2ccc(-c3cccc(N)c3)cc2c1 [Compound 11, Ethyl 6-(3-Aminophenyl)quinoline-3-carboxylate]",EC50,[4],> 10 µM
"CCOC(=O)c1cnc2ccc(-c3cn[nH]c3)cc2c1 [Compound 17, Ethyl 6-(1H-Pyrazol-4-yl)quinoline-3-carboxylate]",anti-EV-D68 activity,[4],complete loss of activity
"CCOC(=O)c1cnc2ccc(-c3ccc(C(N)=O)cc3)cc2c1 [Compound 18, Ethyl 6-(4-Carbamoylphenyl)quinoline-3-carboxylate]",anti-EV-D68 activity,[4],inactivation
"Nc1ccc(-c2ccc3ncc(-c4noc(C(F)(F)F)n4)cc3c2)cc1 [Compound 19, 4-(3-(5-(Trifluoromethyl)-1,2,4-oxadiazol-3-yl)quinolin-6-yl)aniline]",thermal inactivation of virus at 55 °C,EV-D68 virions [5],significantly reduce the thermal inactivation
same,virus activity at 57 °C,EV-D68 virions [5],maintained certain virus activity
same,increase in antiviral potency compared to compound 15,"[4]; EC50 ratio, STL-2014-12",~10 fold
same,"CLint scaled at 1 h, 1 µM",[6],61.2 mL/min/kg
same,"antiviral activity, drug added after 1 hpi (phases II and IV)",EV-D68 [7],antiviral activity disappeared
same,"antiviral activity, drug added at 0–1 h (phase I) and 0–14 h (phase III)",EV-D68 [7],significant antiviral activity
same,clearance at 24 h,[8],64 ± 13.1 mL/min/kg
same,"CLint scaled at 1 h, 1 µM",[9],10.8 mL/min/kg
same,EC50,various EV-D68 strains,50 to 100 nM
same,"CLint scaled at 1 h, 1 µM",[10],116 mL/min/kg
"CCc1nc(-c2cnc3ccc(-c4ccc(N)cc4)cc3c2)no1.Cl [Compound 21·HCl, 4-(3-(5-Ethyl-1,2,4-oxadiazol-3-yl)quinolin-6-yl)aniline Hydrochloride]",expression level of viral VP1,EV-D68 VP1 expression [1],significantly inhibited the expression level of viral VP1 in a dose-dependent manner
same,expression level of viral VP1,EV-D68 VP1 expression [2],significantly inhibited the expression level of viral VP1 in a dose-dependent manner
same,clearance at 24 h,[8],106 ± 10 mL/min/kg
same,replication of EV-D68 virus particles (plaque formation),EV-D68 [3],significantly inhibited the replication of EV-D68 virus particles
"Cc1cc(CCCOc2c(C)cc(-c3noc(C(F)(F)F)n3)cc2C)on1 [Pleconaril, pleconaril, reference compound]",thermal inactivation of virus at 55 °C,EV-D68 virions [5],significantly reduce the thermal inactivation
same,"antiviral activity, drug added after 1 hpi (phases II and IV)",EV-D68 [7],same experimental results
same,"antiviral activity, drug added at 0–1 h (phase I) and 0–14 h (phase III)",EV-D68 [7],same experimental results
same,protection against viral particles (PaSTRy),EV-D68 virions [11],almost no protection
